From ChEMBL document CHEMBL4725371, “A Novel Redox Modulator Induces a GPX4-Mediated Cell Death That Is Dependent on Iron and Reactive Oxygen Species” (J Med Chem, 2020)
pIC50: −log10 of the molar value. Active and inactive are the calls of the source. The rule behind the calls is not given here.

How the values were obtained:
[1] = tested on: MIA PaCa-2; assay: Cytotoxicity against human MIA PaCa-2 cells measured after 72 hrs by MTT assay; type: functional, cell-based; conditions: MIA PaCa-2, 72 h
Procedure, shortened: (§1)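 Cells were kept in RPMI 1640 with 10% FBS at 37 °C, 5% CO₂, under 35 passages. Cells were seeded, attached overnight and treated with compound or DMSO for 72 h. MTT was added at 0.3 mg/mL for 3 h, then dissolved in DMSO and read as absorbance at 570 nm. IC50 was fitted from the curve. Values are mean ± sd of three independent experiments.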

[2] = tested on: BXPC-3; assay: Cytotoxicity against human BXPC-3 cells measured after 72 hrs by MTT assay; type: functional, cell-based; conditions: BXPC-3, 72 h; procedure, shortened: as §1
[3] = tested on: PANC-1; assay: Cytotoxicity against human PANC-1 cells measured after 72 hrs by MTT assay; type: functional, cell-based; conditions: PANC-1, 72 h; procedure, shortened: as §1
[4] = Drug level in mouse plasma treated with QD394 at 500 uM measured after 0.5 hrs by LC-MS/MS analysis
[5] = tested on: MIA PaCa-2; assay: Down regulation of LRPPRC expression in human MIA PaCa-2 cells at 3 times IC50 measured after 4 hrs in presence of NAC by proteomics analysis; type: functional, cell-based
[6] = tested on: MIA PaCa-2; assay: Down regulation of LRPPRC expression in human MIA PaCa-2 cells at 3 times IC50 measured after 4 hrs by proteomics analysis; type: functional, cell-based
[7] = tested on: MIA PaCa-2; assay: Down regulation of PNPT1 expression in human MIA PaCa-2 cells at 3 times IC50 measured after 4 hrs in presence of NAC by proteomics analysis; type: functional, cell-based
[8] = tested on: PANC-1; assay: Down regulation of PNPT1 expression in human PANC-1 cells at 3 times IC50 measured after 1 to 24 hrs by proteomics analysis; type: functional, cell-based; conditions: time hrs 1-24
[9] = tested on: MIA PaCa-2; assay: Inhibition glutathione synthesis in human MIA PaCa-2 cells at 1 to 2 uM measured after 2 to 4 hrs by GSH/GSSG-glo assay; type: functional, cell-based; conditions: dose microM 1-2, time hrs 2-4
Procedure, shortened: (§2)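 GSH/GSSG-Glo luminescent assay: 15,000–20,000 MIA PaCa-2 cells per well, attached overnight, treated 2 h and 4 h. Cells were lysed with total or oxidized glutathione reagent, then luciferin generation (30 min, room temperature) and detection reagents added. Luminescence was read after 15 min. Ratio was computed from net RLU as (total − GSSG)/(GSSG/2).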

[10] = tested on: PANC-1; assay: Down regulation of LRPPRC expression in human PANC-1 cells at 3 times IC50 measured after 1 to 24 hrs by proteomics analysis; type: functional, cell-based; conditions: time hrs 1-24
[11] = tested on: MIA PaCa-2; assay: Down regulation of PNPT1 expression in human MIA PaCa-2 cells at 3 times IC50 measured after 4 hrs in presence of NQO1 inhibitor dicoumarol by proteomics analysis; type: functional, cell-based
[12] = tested on: MIA PaCa-2; assay: Down regulation of PNPT1 expression in human MIA PaCa-2 cells at 3 times IC50 measured after 4 hrs by proteomics analysis; type: functional, cell-based
[13] = tested on: MIA PaCa-2; assay: Induction of reactive oxygen species in human MIA PaCa-2 cells assessed as reduction in GSH to GSSG ratio at 1 to 2 uM measured after 2 to 4 hrs by GSH/GSSG-glo assay; type: functional, cell-based; conditions: dose microM 1-2, time hrs 2-4; procedure, shortened: as §2
[14] = tested on: MIA PaCa-2; assay: Down regulation of LRPPRC expression in human MIA PaCa-2 cells at 3 times IC50 measured after 4 hrs in presence of NQO1 inhibitor dicoumarol by proteomics analysis; type: functional, cell-based
[15] = tested on: MIA PaCa-2; assay: Inhibition of colony formation in human MIA PaCa-2 cells at 0.6 uM measured after 7 to 9 days in presence of necroptosis inhibitor necrostatin-1 by crystal violet staining based assay; type: functional, cell-based; conditions: time day 7-9
Procedure, shortened: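 Cells seeded overnight in 96-well plates at 300 cells/well (MIA PaCa-2) or 600 cells/well (BxPC-3), in RPMI 1640 with 10% FBS. Inhibitor added 1 h before compound, then continuous exposure for 7–9 days until control wells were 80–90% confluent. Stained with 0.05% crystal violet for 30 min, imaged after overnight drying and quantified.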

[16] = tested on: MIA PaCa-2; assay: Induction of reactive oxygen species in human MIA PaCa-2 cells at 5 to 10 uM measured up to 4 hrs by CM-H2DCFDA dye based fluorescence assay; type: functional, cell-based; conditions: dose microM 5-10, time hrs <=4
Procedure, shortened: (§3)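 1.8 × 10⁴ cells per well were attached overnight, then loaded with 10 μM CM-H2DCFDA in HBSS for 40 min at 37 °C and washed. Compounds were added in HBSS. Fluorescence was read at Ex 483 / Em 530 nm. TBHP was the positive control. NAC at 3 mM was used where stated.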

[17] = Half life in human plasma at 500 uM by LC-MS/MS analysis; type: ADME, cell-free
Procedure, shortened: (§4)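 Compound (500 μM DMSO stock) was added at 1 μL per 500 μL pooled plasma. Samples were taken at 0, 0.17, 0.5, 1, 2 and 4 h and centrifuged at 3500 g for 10 min. Supernatant was run by LC-MS/MS. t1/2 came from the slope of ln(compound/internal standard peak area) against time.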

[18] = tested on: MIA PaCa-2; assay: Induction of ferroptosis in human MIA PaCa-2 cells assessed as increase in lipid peroxidation measured after 24 hrs by C11-BODIPY dye based fluorescence assay; type: functional, cell-based
Procedure, shortened: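 MIA PaCa-2 cells were treated for the set time, then given 10 μM C11-BODIPY for 30 min at 37 °C and washed. Fluorescence was read at 581/591 nm (reduced dye) and 488/510 nm (oxidized dye). The intensity ratio was compared by unpaired t-test.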

[19] = Drug level in CD-1 mouse colon at 20 mg/kg, po measured after 1 hr by LC-MS/MS analysis; type: ADME, organism-based; conditions: in vivo
Procedure, shortened: (§5)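 Mice received 20 mg/kg PO or 10 mg/kg IV. Organs were collected after 1 h and homogenised in five-fold dissociation solvent. Homogenate was mixed with acetonitrile and internal standard and centrifuged at 3500 g for 10 min. Supernatant was analysed by LC-MS.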

[20] = Plasma concentration in CD-1 mouse at 10 mg/kg, ip measured after 7 hrs by LC-MS/MS analysis; type: ADME, organism-based
Procedure, shortened: (§6)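 CD-1 mice dosed IP at 10 mg/kg or PO at 20 mg/kg, n=2 per route. Blood taken with heparinized pipettes at 0.5, 2, 4 and 7 h and spun at 15,000 rpm for 10 min. Plasma stored at −80 °C, then measured by LC-MS/MS.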

[21] = Half life in mouse liver microsomes at 10 uM in presence of NADPH by LC-MS/MS analysis; type: ADME, Microsome; conditions: microsomes, 10 µM
Procedure, shortened: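 Compound (10 μM working solution in 0.1 M phosphate buffer with 3.3 mM MgCl₂) was incubated with mouse liver microsomes and NADPH. Verapamil served as reference. Samples were taken at 0, 5, 10, 15, 30, 45 and 60 min and centrifuged at 3500 g. Supernatant was run by LC-MS/MS. t1/2 came from the slope of ln(peak area ratio) against time.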

[22] = tested on: MIA PaCa-2; assay: Cytotoxicity against human MIA PaCa-2 cells transfected with GPX4 siRNA measured after 72 hrs by MTT assay; type: functional, cell-based
[23] = tested on: MIA PaCa-2; assay: Induction of reactive oxygen species in human MIA PaCa-2 cells at 5 to 10 uM measured after 30 mins in presence of N-acetylcysteine by CM-H2DCFDA dye based fluorescence assay; type: functional, cell-based; conditions: dose microM 5-10, time 30.0 min; procedure, shortened: as §3
[24] = Drug metabolism in CD-1 mouse plasma assessed as hydroxylation at 20 mg/kg, po measured after 15 mins by LC-MS/MS analysis; type: ADME, organism-based; conditions: in vivo, 0.25 h
[25] = Plasma concentration in CD-1 mouse at 20 mg/kg, po measured after 7 hrs by LC-MS/MS analysis; type: ADME, organism-based; procedure, shortened: as §6
[26] = Half life in mouse plasma at 500 uM by LC-MS/MS analysis; type: ADME, cell-free; procedure, shortened: as §4
[27] = Drug level in CD-1 mouse colon at 10 mg/kg, iv measured after 1 hr by LC-MS/MS analysis; type: ADME, organism-based; conditions: in vivo; procedure, shortened: as §5
[28] = target: T1, Phospholipid hydroperoxide glutathione peroxidase GPX4 (Homo sapiens) (UniProt P36969); assay: Binding affinity to GPX4 in human PANC-1 cells assessed as protein destabilization by measuring reduction in melting temperature at 100 uM measured after 1 hr by thermal shift assay; type: cell-based
T1 sequence (whole entry): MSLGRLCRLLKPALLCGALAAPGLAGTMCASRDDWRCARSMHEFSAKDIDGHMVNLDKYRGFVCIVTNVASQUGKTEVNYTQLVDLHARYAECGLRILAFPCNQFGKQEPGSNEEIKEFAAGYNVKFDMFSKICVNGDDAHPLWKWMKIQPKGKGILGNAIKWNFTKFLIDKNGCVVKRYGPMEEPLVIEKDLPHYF

[29] = tested on: CT26; assay: Antitumor activity against mouse CT26 cells implanted in Balb/c mouse assessed as tumor shrinkage at 10 mg/kg, iv administered three times weekly for 17 days measured 4 hrs post-last dose; type: functional, organism-based; conditions: time 17.0 day
Procedure, shortened: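 Female Balb/c mice aged 5–6 weeks, implanted subcutaneously in right flank with 1 × 10⁶ CT-26 cells in DPBS. Dosing began 7 days later with randomisation (n = 5/group, mean tumour 97–117 mm³). IV dosing was 3 times weekly and IP dosing was given. Vehicle control given daily IP. Mice were euthanised four hours post-dose after 17 days of dosing.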

[30] = Drug metabolism in CD-1 mouse plasma assessed as hydroxylation at 10 mg/kg, iv measured after 15 mins by LC-MS/MS analysis; type: ADME, organism-based; conditions: in vivo, 0.25 h

## CCc1ccc(-c2ccc(NC3=CC(=O)c4ncncc4C3=O)cc2)cc1
[1]
  pIC50: 5.82
[2]
  pIC50: 5.80
[3]
  pIC50: 5.64

## O=C1C(Nc2cccc3c2Cc2ccccc2-3)=CC(=O)c2ncncc21
[1]
  pIC50: 5.51
[2]
  pIC50: 5.35
[3]
  pIC50: 5.33

## CN1CCN(c2ccc(NC3=CC(=O)c4ncncc4C3=O)cc2)C(O)C1 (stereo unspecified)
[4]
  Drug uptake: Active

## CC(=O)c1cc2c(o1)C(=O)c1ccccc1C2=O
[5]
  Activity: Active
[6]
  Activity: Active
[7]
  Activity: Active
[8]
  Activity: inactive
[9]
  inhibition: Active
[10]
  Activity: inactive
[11]
  Activity: inactive
[12]
  Activity: Active
[13]
  Activity: Active
[14]
  Activity: inactive
[15]
  inhibition: inactive

## O=C1C(Nc2ccc(-c3ccccn3)cc2)=CC(=O)c2ncncc21
[1]
  pIC50: 5.70
[2]
  pIC50: 5.57
[3]
  pIC50: 6.10

## CC1=C(Nc2ccc(N3CCN(C)CC3)cc2)C(=O)c2cncnc2C1=O
[16]
  Activity: Active
[6]
  Activity: Active
[17]
  half-life at 500 µM: > 2 h
[18]
  Activity: Dose-dependent effect
[1]
  pIC50: 5.44
[19]
  Drug uptake: 0.3 mg/kg
[20]
  concentration at 7 h: 6.7 ng/mL
[21]
  t1/2: 0.743 h
[22]
  Activity: inactive
[23]
  Activity: inactive
[24]
  Drug metabolism: Metabolite_Detected
[25]
  concentration at 7 h: 3.4 ng/mL
[26]
  half-life at 500 µM: > 2 h
[12]
  Activity: Active
[2]
  pIC50: 6.06
[27]
  Drug uptake: 0.3 mg/kg
[28]
  Activity: Dose-dependent effect
[3]
  pIC50: 6.42
[29]
  Activity: Active
[30]
  Drug metabolism: Metabolite_Detected
